Results as given in ChEMBL document CHEMBL1137637, “Quinuclidine derivatives as potential antiparasitics” (Antimicrob Agents Chemother, 2007).
pIC50: −log10 of the molar value. Values after ≈ are worked out from the molar mass of the structure shown.

How the values were obtained:
[1] = tested on: Plasmodium falciparum; test: Antiplasmodial activity after 48 hrs against chloroquine and pyrimethamine-resistant Plasmodium falciparum K1 in human erythrocytes by [3H]hypoxanthine uptake; type: functional, organism-based
Procedure, shortened: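 P. falciparum K1 in human red cells in RPMI 1640 with 5% Albumax, exposed to serial drug dilutions. Incubated 48 h at 37°C under reduced oxygen, then 0.5 μCi [³H]hypoxanthine per well for 24 h more. Cells harvested onto glass-fibre filters and counted by scintillation. Result expressed as % of untreated control, with IC50 from sigmoidal curve. Duplicate, plus an independent repeat for actives.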

[2] = tested on: Leishmania donovani; test: Antileishmanial activity against Leishmania donovani MHOM/ET/67/L82 axenic amastigotes after 72 hrs by resazurin assay; type: functional, organism-based; details: MHOM/ET/67/L82, 72 h
Procedure, shortened: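 L. donovani MHOM/ET/67/L82 amastigotes grown axenically at 37°C in synthetic minimal medium at pH 5.4 with 10% heat-inactivated FBS under 5% CO2. 1 × 10⁵ amastigotes per well with seven threefold dilutions, 30 to 0.041 μg/ml. After 72 h, resazurin added for 2–4 h more. Fluorescence read at ex 536/em 588 nm. IC50 taken from sigmoidal curve. Run in duplicate, with an independent repeat for actives.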

[3] = biological target: T1, Squalene synthase (Homo sapiens, UniProt P37268); test: Inhibition of human recombinant squalene synthase expressed in Escherichia coli BL21(DE3 pLysS) up to 1 uM by liquid scintillation counter
T1 sequence (P37268 whole entry): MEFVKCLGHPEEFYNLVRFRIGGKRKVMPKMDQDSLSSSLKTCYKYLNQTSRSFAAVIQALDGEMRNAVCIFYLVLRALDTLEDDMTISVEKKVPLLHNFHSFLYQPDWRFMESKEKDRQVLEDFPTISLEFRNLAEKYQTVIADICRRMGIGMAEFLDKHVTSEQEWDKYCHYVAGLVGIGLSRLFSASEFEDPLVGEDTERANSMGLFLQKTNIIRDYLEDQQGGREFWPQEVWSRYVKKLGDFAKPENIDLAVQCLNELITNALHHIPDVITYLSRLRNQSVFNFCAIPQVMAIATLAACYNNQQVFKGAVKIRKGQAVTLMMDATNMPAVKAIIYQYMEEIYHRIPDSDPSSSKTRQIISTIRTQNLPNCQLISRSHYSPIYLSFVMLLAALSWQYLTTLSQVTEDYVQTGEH
Procedure, shortened: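 Human SQS in extracts of E. coli BL21(DE3 pLysS) carrying pHSS16, assayed under the same conditions as the L. major enzyme. Buffer: phosphate pH 7.4, MgCl2, CHAPS, Tween 80, DTT, BSA, and NADPH with a regenerating system. Substrate 0.5 μM radiolabelled farnesyl pyrophosphate. Squalene band radioactivity counted by scintillation.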

[4] = tested on: Trypanosoma cruzi; test: Antitrypanosomal activity against trypomastigotes of Trypanosoma cruzi Tulahuen C2C4 containing lacZ gene in rat L6 cells after 4 days by chlorophenol red-beta-D-galactopyranoside/Nonidet assay; type: functional, organism-based; details: Tulahuen C2C4, L6, 96 h
Procedure, shortened: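 L-6 rat myoblasts seeded at 2,000 cells/well in RPMI 1640 with 10% FBS and 2 mM L-glutamine. After 24 h, 5,000 T. cruzi Tulahuen C2C4 lacZ trypomastigotes added with serial drug dilution. Incubated at 37°C in 5% CO2 for 4 days. CPRG/Nonidet substrate added and colour read at 540 nm after 2–4 h. IC50 from sigmoidal curve. Duplicate determinations.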

[5] = tested on: Trypanosoma brucei rhodesiense; test: Trypanocidal activity against Trypanosoma brucei rhodesiense STIB 900 bloodstream form after 72 hrs by resazurin assay; type: functional, organism-based; details: STIB 900, 72 h
Procedure, shortened: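 T. b. rhodesiense STIB 900 bloodstream forms in MEM with 2-mercaptoethanol and 15% heat-inactivated horse serum, with serial drug dilutions. Incubated 72 h at 37°C in 5% CO2. Resazurin added for 2–4 h more, fluorescence read at ex 536/em 588 nm. IC50 from sigmoidal curve. Duplicate, with an independent repeat for actives.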

[6] = tested on: Leishmania amazonensis; test: Inhibition of sterol biosynthesis in Leishmania mexicana amazonensis promastigotes assessed as reduction in endogenous 5-dehydro episterol level at 10 uM after 96 hrs by gas-liquid chromatography; type: functional; set-up: scale not given: the % may be the effect or the level left
Procedure, shortened: (§1)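 L. mexicana promastigotes exposed to compound for 96 h. Total lipids extracted and neutral sterols separated from polar lipids by silicic acid column chromatography. Sterols analysed by TLC and by quantitative capillary gas-liquid chromatography with mass spectrometry. Composition expressed as mass % of free sterols, compared with untreated control.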

[7] = biological target: T2, Farnesyltransferase, putative (Leishmania major, UniProt Q4Q5W4); test: Inhibition of Leishmania major recombinant squalene synthase expressed in Escherichia coli by liquid scintillation counter
T2 sequence (Q4Q5W4 whole entry): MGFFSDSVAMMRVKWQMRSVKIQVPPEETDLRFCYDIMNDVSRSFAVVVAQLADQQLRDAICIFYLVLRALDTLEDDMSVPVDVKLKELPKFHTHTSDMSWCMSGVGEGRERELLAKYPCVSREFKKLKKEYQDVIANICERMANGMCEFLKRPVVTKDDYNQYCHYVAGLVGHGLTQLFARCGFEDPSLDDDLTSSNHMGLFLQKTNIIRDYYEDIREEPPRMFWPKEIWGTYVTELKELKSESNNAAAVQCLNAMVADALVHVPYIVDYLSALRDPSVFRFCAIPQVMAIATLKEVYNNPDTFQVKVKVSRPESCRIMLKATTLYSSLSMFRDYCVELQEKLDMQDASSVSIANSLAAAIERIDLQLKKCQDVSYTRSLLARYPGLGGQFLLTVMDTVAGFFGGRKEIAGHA
Procedure, shortened: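 Soluble E. coli extract expressing L. major SQS truncated by 16 N-terminal and 40 C-terminal residues. Buffer: 50 mM phosphate pH 7.4, 20 mM MgCl2, 5 mM CHAPS, 1% Tween 80, 10 mM DTT, BSA, 0.25 mM NADPH, and a glucose-6-phosphate/G6PDH regenerating system. Substrate 0.5 μM radiolabelled farnesyl pyrophosphate. Squalene band counted by scintillation. IC50 from hyperbolic plot of five concentrations in duplicate, usually run twice.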

[8] = tested on: Leishmania amazonensis; test: Inhibition of sterol biosynthesis in Leishmania mexicana amazonensis promastigotes assessed as reduction in exogenous cholesterol level at 10 uM after 96 hrs by gas-liquid chromatography; type: functional; set-up: scale not given: the % may be the effect or the level left; procedure, shortened: as §1
[9] = tested on: Leishmania amazonensis; test: Antileishmanial activity against Leishmania mexicana amazonensis promastigotes by trypan blue exclusion method; type: functional, organism-based
Procedure, shortened: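 L. mexicana amazonensis promastigotes cultured in liver infusion-tryptose medium with lactalbumin and 10% FCS at 26°C, unagitated. Cultures started at 2 × 10⁶ cells/ml and drug added at 0.5–1 × 10⁷ cells/ml. Density counted by electronic particle counter and hemocytometer. Viability by trypan blue exclusion. Triplicate growth experiments.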

[10] = tested on: L6; test: Cytotoxicity against rat L6 cells after 72 hrs by resazurin assay; type: cell-based; details: L6, 72 h
Procedure, shortened: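 L-6 cells seeded at 4 × 10⁴ cells/ml in RPMI 1640 with 10% FBS and 2 mM L-glutamine. After 24 h, medium replaced with serial drug dilution and incubated for 72 h at 37°C in 5% CO2. Resazurin added for 2–4 h, fluorescence read at ex 536/em 588 nm. IC50 from sigmoidal curve. Duplicate, with an independent repeat for actives.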

[11] = tested on: Leishmania amazonensis; test: Inhibition of sterol biosynthesis in Leishmania mexicana amazonensis promastigotes assessed as reduction in endogenous cholesta-7,24-dien-3beta-ol level at 10 uM after 96 hrs by gas-liquid chromatography; type: functional; set-up: scale not given: the % may be the effect or the level left; procedure, shortened: as §1
[12] = tested on: Leishmania amazonensis; test: Inhibition of sterol biosynthesis in Leishmania mexicana amazonensis promastigotes assessed as reduction in endogenous cholesta-5,7,24-trien-3beta-ol level at 10 uM after 96 hrs by gas-liquid chromatography; type: functional; set-up: scale not given: the % may be the effect or the level left; procedure, shortened: as §1
[13] = tested on: Leishmania amazonensis; test: Inhibition of sterol biosynthesis in Leishmania mexicana amazonensis promastigotes assessed as reduction in endogenous episterol level at 10 uM after 96 hrs by gas-liquid chromatography; type: functional; set-up: scale not given: the % may be the effect or the level left; procedure, shortened: as §1
[14] = tested on: Leishmania amazonensis; test: Inhibition of sterol biosynthesis in Leishmania mexicana amazonensis promastigotes assessed as reduction in endogenous cholesta-5,7,24-trien-3beta-ol level at 3 uM after 96 hrs by gas-liquid chromatography; type: functional; set-up: scale not given: the % may be the effect or the level left; procedure, shortened: as §1
[15] = tested on: Leishmania amazonensis; test: Inhibition of sterol biosynthesis in Leishmania mexicana amazonensis promastigotes assessed as reduction in exogenous cholesterol level at 3 uM after 96 hrs by gas-liquid chromatography; type: functional; set-up: scale not given: the % may be the effect or the level left; procedure, shortened: as §1
[16] = tested on: Leishmania amazonensis; test: Inhibition of sterol biosynthesis in Leishmania mexicana amazonensis promastigotes assessed as reduction in endogenous cholesta-7,24-dien-3beta-ol level at 3 uM after 96 hrs by gas-liquid chromatography; type: functional; set-up: scale not given: the % may be the effect or the level left; procedure, shortened: as §1
[17] = tested on: Leishmania amazonensis; test: Inhibition of sterol biosynthesis in Leishmania mexicana amazonensis promastigotes assessed as reduction in endogenous 5-dehydro episterol level at 3 uM after 96 hrs by gas-liquid chromatography; type: functional; set-up: scale not given: the % may be the effect or the level left; procedure, shortened: as §1
[18] = tested on: Leishmania amazonensis; test: Inhibition of sterol biosynthesis in Leishmania mexicana amazonensis promastigotes assessed as reduction in endogenous episterol level at 3 uM after 96 hrs by gas-liquid chromatography; type: functional; set-up: scale not given: the % may be the effect or the level left; procedure, shortened: as §1
[19] = tested on: Leishmania amazonensis; test: Inhibition of sterol biosynthesis in Leishmania mexicana amazonensis promastigotes assessed as reduction in endogenous cholesta-5,7,24-trien-3beta-ol level at 1 uM after 96 hrs by gas-liquid chromatography; type: functional; set-up: scale not given: the % may be the effect or the level left; procedure, shortened: as §1
[20] = tested on: Leishmania amazonensis; test: Inhibition of sterol biosynthesis in Leishmania mexicana amazonensis promastigotes assessed as reduction in exogenous cholesterol level at 1 uM after 96 hrs by gas-liquid chromatography; type: functional; set-up: scale not given: the % may be the effect or the level left; procedure, shortened: as §1
[21] = tested on: Leishmania amazonensis; test: Inhibition of sterol biosynthesis in Leishmania mexicana amazonensis promastigotes assessed as reduction in endogenous 5-dehydro episterol level at 1 uM after 96 hrs by gas-liquid chromatography; type: functional; set-up: scale not given: the % may be the effect or the level left; procedure, shortened: as §1
[22] = tested on: Leishmania amazonensis; test: Inhibition of sterol biosynthesis in Leishmania mexicana amazonensis promastigotes assessed as reduction in endogenous episterol level at 1 uM after 96 hrs by gas-liquid chromatography; type: functional; set-up: scale not given: the % may be the effect or the level left; procedure, shortened: as §1

SMILES | pIC50 [1] | pIC50 [2] | IC50 [3] | pIC50 [4] | pIC50 [5] | Activity [6] [%] | pIC50 [7] | Activity [8] [%] | MIC [9] [µM] | pIC50 [10] | Activity [12] [%] | Activity [13] [%] | Activity [15] [%] | Activity [17] [%] | other results
C(=C1\CN2CCC1CC2)/c1ccc(C2OCCO2)cc1 | 5.00 | 4.11 | Not Active | 4.52 | 4.99 | 57.9 | < 6.00 | 42.1 | 10 (≈ 2.71 µg/mL) | 3.62 |  |  |  |  | 
c1ccc(CC2CN3CCC2CC3)cc1 (stereo not given) | 5.27 | < 3.83 | Not Active | 3.89 | 4.22 | 2.8 | < 6.00 | 14.9 | > 10 | < 3.35 | 23.2 | 51.3 |  |  | Activity [11]: 2.9%
C(=C1/CN2CCC1CC2)/c1ccc(C2OCCO2)cc1 | 4.91 | 4.09 | Not Active | 4.34 | 5.26 | 16.1 | < 6.00 | 25.4 | > 10 | 3.87 | 18.5 | 14.2 |  |  | 
c1ccc2cc(CC3CN4CCC3CC4)ccc2c1 (stereo not given) | 5.74 | < 3.92 | Not Active | 4.60 | 5.60 |  | < 6.00 |  | 3 (≈ 0.754 µg/mL) | 4.01 |  |  | 26.4 | 49.6 | Activity [14]: 11.2%; Activity [16]: 3.5%; Activity [18]: 9.3%
C(=C1/CN2CCC1CC2)/c1ccc2ccccc2c1 | 6.05 | 4.05 | Not Active | 5.55 | 6.30 |  | < 6.00 |  | 3 (≈ 0.748 µg/mL) | 4.59 |  |  | 57.8 | 42.2 | 
c1ccc(-c2ccc(CC3CN4CCC3CC4)cc2)cc1 (stereo not given) | 5.55 | < 3.97 | Not Active | 5.33 | 6.15 |  | < 6.00 |  | 1 (≈ 0.277 µg/mL) | 4.69 |  |  |  |  | Activity [19]: 10.4%; Activity [20]: 51.1%; Activity [21]: 30.3%; Activity [22]: 8.2%
